High-throughput results (PubChem BioAssay)
KCNK3 block: human KCNK3 channel inhibition, primary screen; O14649; actives 0.84% (n = 340,000); B-score at 10 µM; CHO-KCNK3 thallium flux, FluxOR fluorescence; hits give low values; AID 602410;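 active means B-score under library mean minus 4 SD, starting fluorescence ratio at most library mean plus 5 SD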;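 further: more negative B-score means stronger inhibition of thallium flux through KCNK3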
hERG rescue: hERG (human) protection from proarrhythmic block | Q12809 | CHO-hERG, FluxOR thallium flux, dofetilide IC70 present | activation (rescue from dofetilide block), less the hit threshold, % at 10 µM | actives 0.51% (n = 310,000) | AID 1511;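 active means activation above the mean of controls blocked by dofetilide plus 5 SD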;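 further: thallium influx through hERG after potassium depolarization seen as dye fluorescence rise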
Kir21 inh: blocks the mouse Kir2.1 inward-rectifier potassium channel; B-score at 10 µM; actives 0.85% (n = 310,000); P35561; HEK293-Kir2.1, FluxOR thallium flux fluorescence; hits give low values;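 active means fluorescence ratio B-score at or below minus 3 SD of library scores, with starting-brightness B-score within 2 SD, cut at about -4.2 in these data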;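 further: channel flux triggered by added potassium and thallium sulfate stimulus; B-score of peak minus minimum fluorescence over baseline after thallium stimulus; more negative B-score means stronger Kir2.1 block with less thallium influx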
KCNQ1 block: blocks the human KCNQ1 potassium channel. P51787. CHO-K1 KCNQ1, FluxOR thallium flux fluorescence; hits give high values. B-score at 10 µM. actives 1.3% (n = 310,000). AID 2642;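 active means compounds whose thallium flux B-score, printed positive for inhibition, exceeds three library SD while starting fluorescence stays within three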;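 further: channel opened by potassium depolarization with thallium stimulus after 20 min compound exposure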
Target sequence (P51787 whole entry, looked up): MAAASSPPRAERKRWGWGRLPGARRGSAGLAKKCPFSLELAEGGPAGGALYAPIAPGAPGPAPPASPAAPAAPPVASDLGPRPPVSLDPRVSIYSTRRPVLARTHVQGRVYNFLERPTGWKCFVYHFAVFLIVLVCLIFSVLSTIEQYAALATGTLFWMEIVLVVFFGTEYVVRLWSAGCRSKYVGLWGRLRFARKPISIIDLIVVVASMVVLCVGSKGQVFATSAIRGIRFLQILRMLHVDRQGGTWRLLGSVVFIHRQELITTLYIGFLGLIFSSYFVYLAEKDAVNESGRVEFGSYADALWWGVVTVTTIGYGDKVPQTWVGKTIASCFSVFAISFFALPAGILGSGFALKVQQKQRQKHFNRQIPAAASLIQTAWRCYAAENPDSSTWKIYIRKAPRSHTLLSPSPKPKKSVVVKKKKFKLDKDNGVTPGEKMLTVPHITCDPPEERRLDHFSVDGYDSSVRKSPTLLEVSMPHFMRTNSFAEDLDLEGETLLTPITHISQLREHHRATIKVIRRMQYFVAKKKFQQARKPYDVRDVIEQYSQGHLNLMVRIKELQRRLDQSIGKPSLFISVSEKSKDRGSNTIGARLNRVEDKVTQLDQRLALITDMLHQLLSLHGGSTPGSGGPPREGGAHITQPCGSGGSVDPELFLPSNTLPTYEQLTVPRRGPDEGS
KCNQ1 act: potentiators or activators of human KCNQ1 potassium channel | P51787 | CHO-K1 KCNQ1, thallium flux FluxOR fluorescence; hits give high values | B-score at 10 µM | actives 0.35% (n = 310,000) | AID 2648;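 active means fluorescence ratio B-score, a plate-corrected score, at least three library SD, with initial intensity B-score within 5 SD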
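Schedule – 37 °C overnight plating, 90-min dark dye load, 20-min compound pretreatment · System – stable KCNQ1 CHO-K1 line · Probe or stimulus – thallium- and potassium-containing depolarizing buffer · Measured by – kinetic FluxOR fluorescence, 10 s baseline plus 110 s post-stimulus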
KCNK9 inh: inhibitors of human KCNK9 two-pore domain potassium channel | actives 1.2% (n = 310,000) | HEK293 KCNK9, FluxOR thallium flux fluorescence; hits give low values | Q9NPC2 | B-score at 10 µM | AID 488922;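 active means ratio B-score over 3 SD below the library mean, with starting fluorescence within 5 SD of its mean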;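 further: negative B-score means less thallium flux so channel inhibition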
KCNK9 block conf: human KCNK9 inhibitor confirmation; shares compounds with KCNK9 inh; HEK293 KCNK9 cells, FluxOR thallium flux fluorescence; inhibition, % at 10 µM; actives 43% (n = 4,900);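 active means thallium signal inhibited by more than 5 SD of the compound-free buffer control wells, on both duplicate plates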;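 further: 0% = assay buffer control wells without compound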
Kir21 sel: selectivity of KCNK9 modulators against mouse Kir2.1 | AID 492993 | inhibition, % at 10 µM | actives 4% (n = 4,900) | shares compounds with KCNK9 inh | Kir2.1 cells, FluxOR thallium flux fluorescence;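 active means thallium signal drop more than 5 SD beyond the mean of the no-compound control wells, seen in both duplicate plates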;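 further: signal is fluorescence rise after thallium addition divided by baseline fluorescence; plate controls were assay buffer only for no effect and full block by chlorpromazine control for full effect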
HEK293 Tl ctr: second check of KCNK9 modulator effects in non-induced HEK293 cells | inhibition, % at 10 µM | actives 40% (n = 4,900) | FluxOR thallium flux | shares compounds with KCNK9 inh | AID 492997;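 active means thallium signal drop beyond 5 SD of the untreated control mean, on both duplicate plates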;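 further: plate controls were buffer only IC0 wells for no effect and SID17386958 at its maximal inhibitory level for full effect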
Active calls of the source: *; i = inactive; nt = not tested or not shown. Shown are actives, neighbours in structure and some others; about 3.8% of the full set was active somewhere.

SMILES	KCNK3 block	hERG rescue	Kir21 inh	KCNQ1 block	KCNQ1 act	KCNK9 inh	KCNK9 block conf	Kir21 sel	HEK293 Tl ctr
CN1CCC(C(=O)N2CCCC(C(=O)c3ccc4c5c(cccc35)CC4)C2)CC1 (configuration not stated)	i	-7	0.11	i	i	i	nt	nt	nt
CN(c1ccccc1)S(=O)(=O)c1cccc(NC(=O)CSc2ncc(C(F)(F)F)cc2Cl)c1	i	-4	-0.35	7*	i	-8.9*	42%*	i	30%*
Cc1ccc2c(CN3CCCCC3)cc(=O)oc2c1C	i	-4	-0.78	i	i	i	i	i	i
O=C(Nc1cc(Sc2ccccn2)cc([N+](=O)[O-])c1)c1cccc(Cl)c1	i	-11	0.6	7*	i	-10*	41%*	i	40%*
CCCCOC1CC(c2ccc(OCc3ccc(OC)cc3)c(OC)c2)N(C)O1 (configuration not stated)	i	-2	1.7	i	i	i	i	i	i
Cc1csc(SCC(=O)NCc2ccccc2)n1	i	-10	0.57	i	i	i	nt	nt	nt
C/C(=N\O)C(C)/[N+]([O-])=C/c1nc(C)c(C)n1O (configuration not stated)	i	-9	1.4	i	i	i	nt	nt	nt
O=C1OC(Oc2ccccc2)(c2ccccc2)c2ccccc21 (configuration not stated)	i	-16	-0.24	i	i	-10*	52%*	i	48%*
CCOC(=O)N1CCc2c(sc3c2c(=O)n(Cc2ccccc2)c(=O)n3Cc2cccc(C)c2)C1	i	-6	-0.4	i	i	i	i	i	i
C=CCOc1ccc(CN(C)Cc2nc3cc(C(F)(F)F)ccc3c(=O)[nH]2)cc1	i	-16	-2.2	i	i	i	i	i	i
Cc1ccc2c(C)c(C(=O)NCCc3ccco3)oc2c1C	i	-11	0.62	i	i	i	nt	nt	nt
CC1CCCC(C)N1C(=O)COC(=O)c1cc(Br)ccc1Cl (configuration not stated)	i	-5	0	i	i	i	i	i	i
O=C(Nc1cc2c3c(c1)C1CCCC1CN3CC1CCCC21)c1ccccc1 (configuration not stated)	i	-10	1.2	9*	i	-12*	i	i	i
COC(=O)C1=C(C)NC(C)=C(C(=O)OC)C1c1ccc(OC(=O)c2oc3ccccc3c2C)c(OC)c1	i	-10	2.2	i	i	-9.6*	62%*	i	34%*
Cc1ccc(CNC(=O)COc2ccc(C(=O)c3ccc(F)cc3)cc2)cc1	i	-9	1	i	i	i	nt	nt	nt
Cc1ccc(-c2nnc(N(C)C(=O)c3ccccn3)s2)cn1	i	-5	0.75	i	i	i	nt	nt	nt
CC(C)S(=O)(=O)c1nsc2nc(=O)c(/C=C3\C=Nc4ccccc43)c(N)n12	i	-22	0.38	i	i	i	i	i	i
CC(C)c1nnc(NC(=O)C2CCCN2C(=O)Nc2ccccc2)s1 (configuration not stated)	i	-10	0.12	i	i	i	nt	nt	nt
COC(=O)/C(=C/c1ccc2c(c1)c1ccccc1n2C)NC(=O)c1ccccc1	i	-6	1.3	i	i	-8.6*	54%*	i	38%*
O=C(Nc1cccc(Cl)c1)c1cccc(Oc2ccc([N+](=O)[O-])cc2Cl)c1	i	-14	-1.3	i	i	i	i	i	i
CCOc1cc(CNC(C)(C)CO)cc(Br)c1OCc1ccc(Cl)cc1Cl	i	-28	-9.4*	i	i	-8.7*	55%*	53%*	34%*
CC(C)[C@H](CO)Nc1nc(NCc2ccc(S(N)(=O)=O)cc2)c2ncn(C(C)C)c2n1	i	-4	-1	i	i	i	nt	nt	nt
Cc1ccc(Cc2nnc3n(-c4cccc(C)c4)nc(C(=O)c4ccccc4)n3c2=O)cc1	i	-10	0.16	i	i	i	i	i	i
Cc1ccc(C(=O)O/N=C2\CCS(=O)(=O)c3sccc32)cc1	i	-8	-1.5	i	i	i	nt	nt	nt
Cc1cc(NC(=O)C(C)C)ncc1NC(=O)c1ccccn1	i	-1	1.2	i	i	i	i	i	i
SMILES	KCNK3 block	hERG rescue	Kir21 inh	KCNQ1 block	KCNQ1 act	KCNK9 inh	KCNK9 block conf	Kir21 sel	HEK293 Tl ctr
COc1cc(CN2CCCC(N3CCN(c4ccccc4C)CC3)C2)cc(Cl)c1O (configuration not stated)	i	-7	1.3	i	i	i	i	i	i
CCN(CCO)C1CC(=O)N(c2ccccc2C)C1=O (configuration not stated)	i	-3	1.2	i	i	i	nt	nt	nt
O=C(Nc1nc(-c2ccccc2)cs1)c1cccc(S(=O)(=O)N2CCN(Cc3ccccc3)CC2)c1	i	-7	-3.7	i	i	i	i	i	i
Brc1ccc(Cn2c(-c3ccc(Br)o3)nc3ccccc32)o1	i	-8	2.5	i	i	-8.8*	i	i	32%*
O=C(O)c1cccc(N2C(=O)c3ccc(Oc4ccc(Cl)cc4)cc3C2=O)c1	i	-21	-1	i	i	i	nt	nt	nt
CC1CCC2(CC1)NC(=O)N(CC(=O)N1CCN(C(=O)c3ccco3)CC1)C2=O (configuration not stated)	i	nt	nt	nt	nt	nt	nt	nt	nt
N#Cc1cc2c(nc1SCc1cccc(Cl)c1)CCCCC2	i	-8	-0.75	i	i	-8.3*	27%*	i	35%*
CCOc1cc(C(C(=O)NCC2CCCO2)N(C(=O)Cn2nnc3ccccc32)c2ccccc2OC)ccc1O (configuration not stated)	i	-8	1.1	i	i	i	nt	nt	nt
Cc1cc(C)nc(NC(=NCCc2c[nH]c3ccccc23)NC(=O)Nc2ccc(Cl)c(Cl)c2)n1	i	-9	2.5	i	i	i	nt	nt	nt
CC(=O)N1CC(c2ccccc2)C(c2ccc(Cl)cc2)=N1 (configuration not stated)	i	-7	-0.82	i	i	-9*	i	i	i
CN(C)c1oc(/C=C/c2cccs2)nc1S(=O)(=O)c1ccccc1	i	-5	-0.21	i	i	-8.1*	42%*	i	i
S=C(Nc1ccc(Br)cc1)NC1CCCC1	i	-4	-1.1	i	i	i	nt	nt	nt
COc1ccc(N2C(=O)/C(=C\c3ccco3)N=C2SCC(=O)NC(C)C)cc1Cl	i	-5	-1.2	i	i	-12*	78%*	i	36%*
COc1ccc(OC)c(/C=N/c2c(-c3ccc(O)c(OC)c3)nc3ccccn23)c1	i	-6	1.3	i	i	-14*	i	i	i
CC1=NN(c2ccc(C(=O)O)cc2)C(=O)/C1=C/c1ccc(-c2ccccc2F)o1	i	-7	1.2	i	i	i	i	i	i
